Hits are enriched below; roughly 1.9% of the tested compounds scored in any of these assays.
Rin1-Abl PPI inh = inhibitors of Rin1-Abl protein binding, primary screen, biochemical, TR-FRET | Tyrosine-protein kinase ABL1 (Homo sapiens) + Ras and Rab interactor 1 (Homo sapiens), … | inhibition, % at 7.35 µM | 360,000 compounds, 0.4% hits | AID 588664, 2011; in the data active = inhibition above about 5%, passing the limit was not always enough
GRK2 inh = compounds blocking aptamer binding on GRK2 – biochemical, human GRK2, bead flow cytometry, HTS, primary screen. AID 488847, 2010. FAM-aptamer displacement from GRK2. Beta-adrenergic receptor kinase 1 (Homo sapiens), P25098. inhibition of aptamer binding, % at 10 µM. 330,000 compounds, 0.59% hits;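 active = inhibition of aptamer binding above 40%, roughly 3 SD of noise, on plates passing a quality check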;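 also: median bead fluorescence of bound FAM aptamer so fluorescent compounds give negative values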
SR-BI DiI-HDL act = activators of SR-BI mediated DiI-HDL uptake, primary screen, ldlA[mSR-BI] CHO cells, DiI fluorescence. activation, % at 12.5 µM. AID 504775, 2011. 320,000 compounds, 0.096% hits. 3 h; 100 = double the neutral-control signal;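 active = mean replicate activation of at least 60% and every replicate at or above 60%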
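Material – SR-BI-overexpressing, LDLR-lacking CHO cells · Medium – BSA-supplemented, HEPES-buffered Ham's F12, pH 7.4 · Doses – single concentration · Times – compound with DiI-HDL co-incubation, 3 h at 37 °C · Measured by – bottom-read fluorescence, 550/595 nm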
SR-BI HDL uptake = inhibitors of SR-BI mediated HDL lipid uptake, primary screen, ldlA[mSR-BI] cells, fluorescence, single point; Scavenger receptor class B member 1 (Mus musculus), Q61009; ldlA[mSR-BI] CHO cells, DiI-HDL uptake fluorescence, 3 h; inhibition, % at 12.5 µM; 320,000 compounds, 0.96% hits; AID 488896, 2010;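 active = mean replicate inhibition of at least 70% and a set share of replicates each scoring 70 or more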
Target sequence (Q61009 whole entry, looked up): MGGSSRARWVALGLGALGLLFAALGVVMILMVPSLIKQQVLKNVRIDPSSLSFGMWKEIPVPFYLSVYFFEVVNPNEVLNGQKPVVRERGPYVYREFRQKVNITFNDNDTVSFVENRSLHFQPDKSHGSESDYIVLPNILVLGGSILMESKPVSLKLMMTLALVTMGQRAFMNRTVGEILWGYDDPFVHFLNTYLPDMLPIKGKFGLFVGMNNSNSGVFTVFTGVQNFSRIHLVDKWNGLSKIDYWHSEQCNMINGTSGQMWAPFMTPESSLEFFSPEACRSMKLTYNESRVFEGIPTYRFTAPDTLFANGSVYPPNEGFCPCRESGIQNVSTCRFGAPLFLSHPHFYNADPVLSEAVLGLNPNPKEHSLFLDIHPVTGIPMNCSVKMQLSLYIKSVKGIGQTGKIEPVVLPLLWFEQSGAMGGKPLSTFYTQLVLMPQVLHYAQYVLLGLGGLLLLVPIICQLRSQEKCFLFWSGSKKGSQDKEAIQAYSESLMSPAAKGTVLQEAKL
Large screens that a line does not name were inactive.

COc1ccc2sc(-c3ccc(SC)cc3)c(-c3ccc(O)cc3)c2c1	SR-BI HDL uptake 75.9
COc1ccc(C(=O)c2cc([N+](=O)[O-])ccc2N2CCN(C)CC2)cc1	none
COc1ccc(-c2[nH]n(-c3ccc([N+](=O)[O-])cc3)c(=O)c2C=NCC2CCCO2)cc1 (centres undefined)	SR-BI HDL uptake 82.0
Cc1cc(/C=C2/SC(=S)N(c3cccc(C(F)(F)F)c3)C2=O)c(C)n1-c1cccnc1	SR-BI HDL uptake 76
COc1cc(/C=N/NC(=O)CC#N)ccc1Oc1nc(Cl)ncc1F	SR-BI HDL uptake 82.0
Cc1ccc(-c2cc(C(=O)N/N=C/c3c[nH]c4ccccc34)[nH]n2)cc1	SR-BI HDL uptake 89.1 (no result: GRK2 inh)
CN1C[C@@H]2[C@@H]3C(=O)N(C)C(=O)[C@@H]3[C@](C)(C1=O)N2C(=O)c1ccc(F)cc1	none (no result: GRK2 inh)
Cc1cccnc1C1=NOC(Cc2ccccc2)C(=O)N1Cc1ccc2c(c1)OCO2 (centres undefined)	none (no result: GRK2 inh, SR-BI DiI-HDL act, SR-BI HDL uptake)
O=C(COC(=O)C1CC2C=CC1C2)NCCc1ccccc1 (centres undefined)	SR-BI DiI-HDL act 240
Cc1nn(-c2ccccc2)c(C)c1/C=N/NC(=O)c1cc(-c2cccs2)[nH]n1	SR-BI HDL uptake 79.7
Cc1cnc(CNC(=O)c2csc([C@@H]3O[C@H](CO)[C@H](O)[C@H](O)[C@H]3O)n2)cn1	none (no result: GRK2 inh, SR-BI DiI-HDL act, SR-BI HDL uptake)
COc1ccc(OC)c(-c2c3cc(O)c(=O)cc-3oc3cc(O)c(O)cc23)c1	Rin1-Abl PPI inh 55, SR-BI HDL uptake 91
COc1cc(C(=O)Nc2ccc(NC(=O)c3ccco3)nc2)cc(OC)c1OC	SR-BI HDL uptake 72.4
CCC(CO)Oc1cc(NC(=O)c2cccc([N+](=O)[O-])c2)c2ncn(C(C)C)c2c1 (centres undefined)	SR-BI HDL uptake 75.5
Cc1cccc(C)c1-n1c(C)cc(/C=N\Nc2ccc([N+](=O)[O-])cn2)c1C	SR-BI HDL uptake 80
COc1cc2nc(N3CCNCC3)nc(N)c2cc1OC	Rin1-Abl PPI inh 8.2
COc1ccc(S(=O)(=O)N(C)C[C@@H]2Oc3cc(Br)ccc3S(=O)(=O)N([C@H](C)CO)C[C@@H]2C)cc1	none (no result: GRK2 inh, SR-BI DiI-HDL act, SR-BI HDL uptake)
C1C2CC3C1C3C2=NN=C1C2CC3C(C2)C13	none (no result: GRK2 inh, SR-BI DiI-HDL act, SR-BI HDL uptake)
COCCNC(=O)c1ccc(CS(=O)(=O)c2ccccc2C)o1	none
CN(Cc1ccc(Cl)cc1)C(CCc1ccccc1)C(=O)NC1CCCCC1 (centres undefined)	none (no result: GRK2 inh, SR-BI DiI-HDL act, SR-BI HDL uptake)
O=C(COC(=O)c1cc(=O)[nH]c(=O)[nH]1)Nc1ccccc1F	none
O=C(/C=C/c1ccc(Cl)cc1)N1CCN(Cc2ccccc2)CC1	GRK2 inh 44
O=C(COC(=O)c1cc([N+](=O)[O-])ccc1N1CCOCC1)c1ccc(OC(F)F)cc1OC(F)F	SR-BI HDL uptake 76
Cc1c(NC(=O)c2cccc(NC(=O)COc3cccc(Br)c3)c2)c(=O)n(-c2ccccc2)n1C	none
CCC(=O)Nc1ccc2c(c1)Cc1cc(NC(=O)CC)ccc1-2	SR-BI HDL uptake 74.0
CCC(=O)Nc1ccc(S(=O)(=O)NC[C@H]2O[C@@H](n3cnc4c(=O)[nH]c(N)nc43)[C@H](O)[C@@H]2O)cc1	none (no result: GRK2 inh, SR-BI DiI-HDL act, SR-BI HDL uptake)
CC(=O)COc1ccc2c(-c3ccccc3)cc(=O)oc2c1C	SR-BI HDL uptake 72.5
O=C(COc1ccc(-c2ccccc2)cc1)N1CCCC1	none
O=C(CSc1ncccn1)N(Cc1cccnc1)C(CCc1ccccc1)c1nc2ccccc2[nH]1 (centres undefined)	none (no result: GRK2 inh, SR-BI DiI-HDL act, SR-BI HDL uptake)
COc1ccc(C(=O)COC(=O)c2ccc3c(c2)NC(=O)CS3)c(OC)c1	none
COCc1cc(N2CCN(c3ccccc3F)CC2)nc(-c2ccccc2)n1	SR-BI HDL uptake 79.7
CN(/N=C/c1ccccc1Cl)c1ncc(Cl)cc1C(F)(F)F	none
COc1cc(C(=O)Nc2cc(OC)c(OC)c(OC)c2)ccc1OCc1c(C)noc1C	SR-BI HDL uptake 87
O=C(CSc1cc(Cl)ccc1Cl)Nc1ccc(N2CCOCC2)cc1	none
CNc1nc(N/N=C/c2cc([N+](=O)[O-])ccc2F)nc(Nc2ccccc2)n1	SR-BI HDL uptake 75 (no result: GRK2 inh)
CCN(C(=O)COC(=O)c1c2c(nc3ccccc13)CCC2)c1c(N)n(Cc2ccccc2)c(=O)[nH]c1=O	none (no result: GRK2 inh)
O=C(NCc1ccccc1F)C1CCN(C(=O)c2sccc2-n2cccc2)CC1	none
COC(=O)c1ccc(COC(=O)C2CCN(S(=O)(=O)c3c(C)cc(C)cc3C)CC2)o1	none (no result: GRK2 inh, SR-BI DiI-HDL act, SR-BI HDL uptake)
Cc1csc(=O)n1CC(=O)OCC(=O)NNC(=O)c1ccc(Cl)cc1	none
CC(C)CN(C(=O)COC(=O)c1c2c(nc3ccccc13)CCC2)c1c(N)n(Cc2ccccc2)c(=O)[nH]c1=O	SR-BI HDL uptake 72

Screens as filed in PubChem.
